Assay results from publication PMC5689068 (ACS chemical neuroscience, 2016).
Read-outs that look alike come from different tables or passages of the source. Where a SMILES comes first, the peptide text is derived from it. [ ]: non-standard residue; d: D form. Nle = CCCC[C@H](N)C(=O)O

Columns and labels:
[1] = In vitro stability in rat plasma; format: in vitro ADME; conditions: for remaining at 24 h, 10 mg/mL / half-life / remaining at 120 h, 10 mg/mL: rat; for half-life: plasma, t1/2 in rat plasma, 37 °C
BK receptors [2] = test: Radioligand competition binding assay with [3H]BK in rat brain membranes; conditions: pH 6.8, rat brain membranes, 1 nM [3H]BK; for IC50: read-out: IC50, BK receptors, [3H]BK
BK receptors [3] = conditions: competition assay using 1 nM [3H]DALKD, cited from earlier work
naïve rats [4] = test: von Frey filament and Infra-Red tests in naïve rats; format: in vivo, rat
Procedure, shortened: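 Nonfasted male Sprague-Dawley rats (250–300 g) carried i.th. catheters placed through the atlanto-occipital membrane to lumbar level under ketamine/xylazine (80/12 mg/kg i.p.). Naïve rats received Dyn A-(2–13) with or without test compound (3 nmol/5 µL i.th.). Tests were run every 20 min up to 120 min. Infrared paw withdrawal latency was calibrated to ~20 s on the uninjured paw; von Frey thresholds used the up-down/Dixon method. One-way ANOVA, p ≤ 0.05.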

SNL rats [5] = test: Hypersensitivity tests in L5/L6 spinal nerve ligation; format: in vivo, rat; conditions: i.th.
Procedure, shortened: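 L5/L6 spinal nerve-ligated male Sprague-Dawley rats (250–300 g, nonfasted) with lumbar-level i.th. catheters received test compound or vehicle at 3 nmol/5 µL i.th. Tactile paw withdrawal thresholds were measured against baseline and post-SNL values with von Frey filaments (up-down method, Dixon analysis) every 20 min up to 120 min after injection. One-way ANOVA, significance at p ≤ 0.05.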

[6] = In vitro stability in human plasma; format: in vitro ADME; conditions: for Intact (%) / remaining at 24 h, 10 mg/mL: human plasma; for Intact (%): after a 24 h incubation
Procedure, shortened: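 Test compound stock (50 mg/mL in water) was diluted 5-fold into lithium-heparin human plasma and incubated at 37 °C. Samples were taken at 1, 2, 4, 6, 12 and 24 h, quenched with EtOH and centrifuged. Supernatant was run on C-18 RP-HPLC (10–90% acetonitrile, 40 min). t1/2 = 0.693/b, where b is the slope of ln(fraction parent remaining) versus time. Three independent experiments.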

[7] = Rat plasma stability of 1 with or without protease inhibitors; format: in vitro ADME; conditions: t1/2, rat plasma, calculated after a 4 h incubation
Procedure, shortened: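 Test compound was added to rat plasma together with one protease inhibitor (60 nM bestatin, 100 µM chymostatin, 1 mM PMSF, 10 µM captopril or 1 mM EDTA), with all five combined, or with none. Incubation was at 37 °C after 5-fold dilution of the stock. Parent remaining was measured by RP-HPLC after EtOH quench. t1/2 was calculated after 4 h incubation as 0.693/slope of ln(fraction remaining) versus time.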

naïve rats [8] = conditions: naïve animals, i.th.; cited from earlier work
SNL rats [9] = conditions: nerve-injured animals (L5/L6 SNL), i.th., dose-dependent; cited from earlier work
[10] = calculated from a 5 day stability test
[11] = i.th. co-administration 3 nmol/5 μL with Dyn A-(2–13) 3 nmol

Compound	remaining at 24 h, 10 mg/mL ([1]; rat plasma)	log[IC50], BK receptors, [3H]BK (BK receptors [2])	IC50 (BK receptors [2])	half-life ([1]; 24 h study)	remaining at 24 h, 10 mg/mL ([6]; human)	other results
CC[C@H](C)[C@H](NC(=O)[C@H](CCCNC(=N)N)NC(=O)[C@H](CC(C)C)NC(=O)[C@@H](N)Cc1ccccc1)C(=O)N[C@@H](CCCNC(=N)N)C(=O)N1CCC[C@H]1C(=O)N[C@H](CCCCN)C(=O)O [compound 11, H-Phe-Leu-Arg-Ile-Arg-Pro-D-Lys-OH]	0%	−6.03 ± 0.14	0.83 µM	–	–	–
CCCC[C@H](NC(=O)[C@H](CCCNC(=N)N)NC(=O)[C@H](CCCC)NC(=O)[C@@H](N)Cc1ccccc1)C(=O)N[C@@H](CCCNC(=N)N)C(=O)N1CCC[C@H]1C(=O)N[C@@H](CCCNC(=N)N)C(=O)O [compound 4, H-Phe-Nle-Arg-Nle-Arg-Pro-Arg-OH] (H-F[Nle]R[Nle]RPR-OH)	0%	–	–	1.2 h	–	log[IC50], BK receptors (BK receptors [3]): −7.06 ± 0.10; IC50 (BK receptors [3]; read-out: IC50, BK receptors): 0.086 µM
CC[C@H](C)[C@H](NC(=O)[C@H](CCCNC(=N)N)NC(=O)[C@H](CC(C)C)NC(=O)[C@H](Cc1ccccc1)NC)C(=O)N[C@@H](CCCNC(=N)N)C(=O)N1CCC[C@H]1C(=O)N[C@@H](CCCCN)C(=O)O [compound 20, H-NMePhe-Leu-Arg-Ile-Arg-Pro-Lys-OH]	31 ± 11%	−6.06 ± 0.14	0.87 µM	15 h	–	–
CC[C@H](C)[C@H](NC(=O)[C@H](CCCNC(=N)N)NC(=O)[C@H](CC(C)C)NC(=O)[C@H](N)Cc1ccccc1)C(=O)N[C@@H](CCCNC(=N)N)C(=O)N1CCC[C@H]1C(=O)N[C@@H](CCCCN)C(=O)O [compound 17, H-D-Phe-Leu-Arg-Ile-Arg-Pro-Lys-OH]	44 ± 12%	−6.60 ± 0.14	0.25 µM	19 h	–	–
CC[C@H](C)[C@H](NC(=O)[C@H](CCCNC(=N)N)NC(=O)[C@@H](CC(C)C)NC(=O)[C@@H](N)Cc1ccccc1)C(=O)N[C@@H](CCCNC(=N)N)C(=O)N1CCC[C@H]1C(=O)N[C@@H](CCCCN)C(=O)O [compound 16, H-Phe-D-Leu-Arg-Ile-Arg-Pro-Lys-OH]	99 ± 9%	−6.90 ± 0.23	0.13 µM	–	99 ± 10%	increase in stability in plasma compared to that of 1 [1]: 229 fold; Intact (%) ([1]; rat plasma, after a 24 h incubation): more than 95%; half-life [1, 10]: 160 h; remaining at 120 h, 10 mg/mL ([1]; rat plasma): 66%; Dyn A-(2–13)-induced tactile hypersensitivity (von Frey filament test) (naïve rats [4]; [11]): blocked; Dyn A-(2–13)-induced thermal hypersensitivity (Infra-Red test) (naïve rats [4]; [11]): blocked; time of maximal paw withdrawal threshold and latency after injection (naïve rats [4]; i.th., 3 nmol/5 μL): 40 min; nerve injury-related tactile hypersensitivity (SNL rats [5]): modulated; Intact (%) [6]: more than 95%
CC[C@@H](C)[C@@H](NC(=O)[C@H](CCCNC(=N)N)NC(=O)[C@H](CC(C)C)NC(=O)[C@@H](N)Cc1ccccc1)C(=O)N[C@@H](CCCNC(=N)N)C(=O)N1CCC[C@H]1C(=O)N[C@@H](CCCCN)C(=O)O [compound 14, H-Phe-Leu-Arg-D-Ile-Arg-Pro-Lys-OH]	0%	–	> 10 µM	3.3 h	–	–
CC[C@H](C)[C@H](NC(=O)[C@H](CCCNC(=N)N)NC(=O)[C@H](CC(C)C)N(C)C(=O)[C@@H](N)Cc1ccccc1)C(=O)N[C@@H](CCCNC(=N)N)C(=O)N1CCC[C@H]1C(=O)N[C@@H](CCCCN)C(=O)O [compound 21, H-Phe-NMeLeu-Arg-Ile-Arg-Pro-Lys-OH]	100 ± 16%	–	–	> 4000 h	96 ± 5%	half-life [1, 10]: 65 h; remaining at 120 h, 10 mg/mL ([1]; rat plasma): 31%; Intact (%) [6]: more than 95%
Dyn A-(2–13) [reference compound]	–	–	–	–	–	paw withdrawal latency (Infra-Red test) (naïve rats [4]; i.th. injection 3 nmol, alone): reduced; paw withdrawal threshold (von Frey filament test) (naïve rats [4]; i.th. injection 3 nmol, alone): reduced
CC[C@H](C)[C@H](NC(=O)[C@@H](CCCNC(=N)N)NC(=O)[C@H](CC(C)C)NC(=O)[C@@H](N)Cc1ccccc1)C(=O)N[C@@H](CCCNC(=N)N)C(=O)N1CCC[C@H]1C(=O)N[C@@H](CCCCN)C(=O)O [compound 15, H-Phe-Leu-D-Arg-Ile-Arg-Pro-Lys-OH]	62 ± 25%	−6.51 ± 0.19	0.31 µM	31 h	–	–
CC[C@H](C)[C@H](NC(=O)[C@H](CCCNC(=N)N)NC(=O)[C@H](CC(C)C)NC(=O)[C@@H](N)Cc1ccccc1)C(=O)N[C@@H](CCCNC(=N)N)C(=O)N1CCC[C@H]1C(=O)N[C@@H](CCCCN)C(=O)O [compound 1, H-Phe-Leu-Arg-Ile-Arg-Pro-Lys-OH]	0%	−6.83 ± 0.09	0.15 µM	< 1 h	0%	time to complete degradation ([1]; rat plasma incubation): ≤ 4 h; half-life ([7]; 60 nM bestatin): 0.8 h; half-life ([7]; 1 mM EDTA): 0.8 h; half-life ([7]; 1 mM PMSF): 0.8 h; Dyn A-induced hyperalgesia and motor impairments (naïve rats [8]): block Dyn A-induced hyperalgesia and motor impairments; thermal hyperalgesia and mechanical hypersensitivity (SNL rats [9]): reverse thermal hyperalgesia and mechanical hypersensitivity; time to degradation ([6]; human plasma incubation): ≤ 4 h; half-life ([6]; human, plasma): 2.4 h
